The record followed here is ChEMBL document CHEMBL3351764, “Design, synthesis and biological activity of flavonoid derivatives as selective agonists for neuromedin U 2 receptor” (Bioorg Med Chem, 2014).

Sequence of Neuromedin-U receptor 2 (Q9GZQ4 whole entry): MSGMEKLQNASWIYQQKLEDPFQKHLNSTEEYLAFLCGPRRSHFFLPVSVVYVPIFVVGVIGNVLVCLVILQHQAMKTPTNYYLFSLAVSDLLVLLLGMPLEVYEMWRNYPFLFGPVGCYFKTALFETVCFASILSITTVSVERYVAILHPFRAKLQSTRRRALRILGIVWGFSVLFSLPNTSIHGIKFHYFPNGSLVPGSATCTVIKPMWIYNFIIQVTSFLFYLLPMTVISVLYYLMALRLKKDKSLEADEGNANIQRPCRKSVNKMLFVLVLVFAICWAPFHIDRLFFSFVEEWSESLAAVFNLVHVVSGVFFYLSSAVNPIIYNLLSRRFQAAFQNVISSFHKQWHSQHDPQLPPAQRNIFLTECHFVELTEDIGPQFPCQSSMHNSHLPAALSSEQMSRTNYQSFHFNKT

This test has as its target Neuromedin-U receptor 2 (Homo sapiens, UniProt Q9GZQ4). Put plainly: Agonist activity at human NMU2R transfected in HEK293 cells after 7 hrs by luciferase reporter gene assay. It counts as cell-based. The conditions noted are these: read-out: EC50. An outline of the steps: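 HEK-293 cells were stably co-transfected with a reporter gene construct and human NMU2R cDNA in pcDNA3.1(+), maintained under G418 selection at 37 °C in 5% CO2, then seeded and incubated overnight. Compounds were added at various concentrations for 7 h at 37 °C, followed by Bright-Glo luciferase read-out. Forskolin and NMU served as positive controls. EC50 was fitted by four-parameter logistic regression; means ± SEM of three independent experiments.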
On the technique in general: Reporter assays use an easily measured gene product as a stand-in for the process of interest.
Regarding `C[C@@H]1O[C@@H](OC[C@H]2O[C@@H](Oc3c(-c4ccc(O)c(O)c4)oc4cc(O)cc(O)c4c3=O)[C@H](O)[C@@H](O)[C@@H]2O)[C@H](O)[C@H](O)[C@H]1O` [RUTIN], the EC50 amounted to 1200 µM.
`CNCC(O)c1ccc(O)cc1` (stereo not drawn) [OXEDRINE]: the EC50 was found to be 6.6 µM.
Next, H-FRVDEEFQSPFASQSRGYFLFRPRN-NH2: 6.1 µM.

The term EC50 denotes the concentration at which the effect is half-maximal.
